# Results from ChEMBL document CHEMBL4354867, “Validation and Characterization of Five Distinct Novel Inhibitors of Human Cytomegalovirus” (J Med Chem, 2020).
# The source made the active and inactive calls. The rule behind the calls is not given here.
# Assays:
# Human alphaherpesvirus 1 = test: Antiviral activity against HSV 1 infected in African green monkey Vero cells assessed as reduction in plaque formation incubated for 36 hrs by crystal violet staining based assay; type: functional, organism-based; conditions: vero
# Method in brief: (§1)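 Plaque reduction in Vero cells: virus adsorbed 60 min, then compound added in a carboxymethylcellulose overlay. Plaques counted after 36 h by crystal violet staining.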
# Human betaherpesvirus 5 [1] = test: Antiviral activity against HCMV TB40 infected in human HFF cells assessed as reduction in plaque formation at 0.5 to 3 uM treated with compound following viral infection at […] measured after 8 days by crystal violet staining analysis; type: functional, organism-based
# Method in brief: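 HFFs (2 × 10⁵/well) infected with HCMV TB40 at about 100 plaques/well for 90 min. Inoculum removed, then DMEM with 0.5% CMC, 4% FBS and compound added. Incubated at 37 °C; plaques stained with crystal violet and counted at 8 dpi. Experiment repeated three times; one representative shown.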
# Human betaherpesvirus 5 [2] = test: Antiviral activity against HCMV Towne infected in human HFF cells assessed as reduction in viral DNA replication at 3 uM treated with compound following viral infection at MOI of 0.1 PFU/cell by US17 real time PCR analysis; type: functional, organism-based; conditions: strain Towne
# Method in brief: (§2)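 At set time points supernatants were harvested and cells lysed for DNA. Cell-associated viral DNA and supernatant viral DNA quantified by real-time PCR targeting a 151-bp conserved US17 region.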
# Human gammaherpesvirus 4 = test: Antiviral activity against EBV infected in human AKATA cells assessed as reduction in IgG-induced lytic virus replication measured at 48 hrs post-lytic induction by qRT-PCR analysis; type: functional, organism-based
# Human betaherpesvirus 5 [3] = test: Inhibition of viral protein expression in HCMV Towne infected in human HFF cells assessed as reduction in IE1 expression at 1 to 10 uM treated with compound following viral infection at MOI of 1 PFU/cell measured at 72 hrs post infection by Western blot analysis; type: functional, organism-based; conditions: strain Towne
# Method in brief: (§3)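 HFFs infected with HCMV Towne (MOI 1), then treated with compound. Lysates taken at 72 hpi, equal protein loaded on 8–10% Tris-glycine SDS-PAGE and transferred to PVDF. Primary antibodies overnight at 4 °C, HRP secondary, chemiluminescent detection; β-actin as loading control.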
# HFF = test: Cytotoxicity against human HFF cells assessed as reduction in cell viability incubated for 72 hrs or 10 days by MTT assay; type: cell-based
# Method in brief: (§4)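 MTT assay on uninfected cells exposed to compound for 72 h or 8–10 days, matching the antiviral assay durations. MTT (5 mg/mL stock in PBS) added, then 2–3 h at 37 °C. Formazan absorbance read at 560 nm.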
# Human betaherpesvirus 5 [4] = test: Antiviral activity against pp28-luciferase expressing HCMV Towne infected in human HFF cells assessed as reduction in viral replication treated with compound immediately after viral infection at MOI of 1 PFU/cell followed by compound washout after 6 hrs and measured after 3 days by luciferase reporter gene assay; type: functional; conditions: strain Towne
# Method in brief: (§5)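 Time-of-addition in HFFs infected with HCMV Towne (MOI 1). Add-on: compound added at 0, 6, 24 or 48 hpi. Removal: compound added right after infection and washed out after 0, 6, 24 or 48 h. Luciferase read at 72 hpi.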
# [5] = Antiviral activity against Mouse Cytomegalovirus Smith (ATCC VR-1399) infected in mouse MEF cells assessed as reduction in plaque formation measured after 3 days by crystal violet staining based assay; type: functional, cell-based, Murine cytomegalovirus (strain Smith); conditions: Murid betaherpesvirus 1, ATCC VR-1399, MEF, 72 h; read-out: EC50
# Method in brief: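 Plaque reduction with MCMV Smith in mouse embryonic fibroblasts, with compound in a carboxymethylcellulose overlay. Assay ended at 3 days and plaques counted after crystal violet staining.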
# Human betaherpesvirus 5 [6] = test: Antiviral activity against pp28-luciferase expressing HCMV Towne infected in human HFF cells assessed as reduction in viral replication treated with compound at 24 hrs post viral infection at MOI of 1 PFU/cell and measured after 3 days by luciferase reporter gene assay; type: functional, organism-based; conditions: strain Towne; method in brief: as §5
# Human betaherpesvirus 5 [7] = test: Antiviral activity against HCMV Towne infected in human HFF cells assessed as reduction in plaque formation treated with compound following viral infection at MOI of 1 PFU/cell and measured at 10 days post-infection in presence of letermovir by crystal violet staining based assay; type: functional, organism-based; conditions: Human betaherpesvirus 5, strain Towne, 240 h
# Human betaherpesvirus 5 [8] = test: Antiviral activity against HCMV TB40 infected in human HFF cells assessed as reduction in plaque formation treated with compound following viral infection and incubated for 8 to 10 days by crystal violet staining based assay; type: functional, organism-based; conditions: Human betaherpesvirus 5, TB40, HFF
# Human betaherpesvirus 5 [9] = test: Antiviral activity against HCMV Towne infected in human HFF cells assessed as reduction in plaque formation treated with compound following viral infection and incubated for 8 to 10 days by crystal violet staining based assay; type: functional, organism-based; conditions: Human betaherpesvirus 5, strain Towne
# Human betaherpesvirus 5 [10] = test: Antiviral activity against HCMV Towne infected in human HFF cells assessed as reduction in viral DNA yields in the supernatant at 3 uM treated with compound following viral infection at MOI of 0.1 PFU/cell by US17 real time PCR analysis; type: functional, organism-based; conditions: strain Towne; method in brief: as §2
# Human betaherpesvirus 5 [11] = test: Antiviral activity against HCMV TB40 infected in human HFF cells assessed as reduction in plaque formation treated with compound following viral infection at MOI of 100 PFU/wells measured at 10 days post-infection in presence of GCV by crystal violet staining based assay; type: functional, organism-based; conditions: Human betaherpesvirus 5, TB40, HFF, 240 h
# Method in brief: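 HFFs were infected at about 100 plaques/well and adsorbed for 90 min. They were then overlaid with DMEM containing 0.5% carboxymethylcellulose, 4% FBS and drugs, and incubated at 37 °C. A dose-response of each drug alone gave its EC₅₀. Combinations started at twice each EC₅₀, followed by two-fold serial dilutions. Plaques were counted after crystal violet staining. The Bliss coefficient is observed over expected fold inhibition (>1 synergy, <1 antagonism, =1 additive).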
# Human betaherpesvirus 5 [12] = test: Inhibition of viral protein expression in HCMV Towne infected in human HFF cells assessed as reduction in IE2 expression at 1 to 10 uM treated with compound following viral infection at MOI of 1 PFU/cell measured at 72 hrs post infection by Western blot analysis; type: functional, organism-based; conditions: strain Towne; method in brief: as §3
# Human betaherpesvirus 5 [13] = test: Antiviral activity against GCV-resistant HCMV Towne infected in human HFF cells assessed as reduction in plaque formation treated with compound following viral infection and incubated for 8 to 10 days by crystal violet staining based assay; type: functional, organism-based; conditions: Human betaherpesvirus 5, strain Towne
# Human alphaherpesvirus 2 = test: Antiviral activity against HSV 2 infected in African green monkey Vero cells assessed as reduction in plaque formation incubated for 36 hrs by crystal violet staining based assay; type: functional, organism-based; conditions: vero; method in brief: as §1
# MEF = test: Cytotoxicity against mouse MEF cells assessed as reduction in cell viability at >=10 uM incubated for 72 hrs or 8 to 10 days by MTT assay; type: cell-based; method in brief: as §4
# Human betaherpesvirus 5 [14] = test: Antiviral activity against pp28-luciferase harboring UL97 C607Y mutant expressing GCV-resistant HCMV Towne infected in human HFF cells assessed as reduction in viral replication at 0.5 to 3 uM treated with compound following viral infection at MOI of 0.1 PFU/cell and measured at 72 hrs post infection by luciferase reporter gene assay; type: functional, organism-based; conditions: strain Towne
# Method in brief: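 HFFs infected with GCV-resistant pp28-luciferase Towne (MOI 0.1), then treated with a compound dilution series. Luciferase, driven by the UL99 late promoter, read in cell lysates at 72 hpi. Data are mean ± SD of triplicates from a single experiment.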
structure (smiles),measurement,setting,value
CC(C)NC(=O)C1CCN(C(=O)c2cc3sccc3n2Cc2ccc(Cl)cc2)CC1,EC50,Human alphaherpesvirus 1,Not Active
same,Activity,Human betaherpesvirus 5 [1],Active
same,Activity,Human betaherpesvirus 5 [2],Active
same,EC50,Human gammaherpesvirus 4,Not Active
same,inhibition,Human betaherpesvirus 5 [3],Active
same,CC50,HFF,> 200 µM
same,Activity,Human betaherpesvirus 5 [4],Active
same,EC50,[5],1000 nM
same,Activity,Human betaherpesvirus 5 [6],inactive
same,EC50,Human betaherpesvirus 5 [7],3.19 µM
same,EC50,Human betaherpesvirus 5 [8],1180 nM
same,EC50,Human betaherpesvirus 5 [9],4.61 µM
same,Activity,Human betaherpesvirus 5 [10],Active
same,EC50,Human betaherpesvirus 5 [11],1510 nM
same,inhibition,Human betaherpesvirus 5 [12],Active
same,EC50,Human betaherpesvirus 5 [13],1400 nM
same,EC50,Human alphaherpesvirus 2,Not Active
same,Activity,MEF,Toxic
same,Activity,Human betaherpesvirus 5 [14],Active
